Measured values: PMC8828683 (Stem Cell Reports, 2022)

Assays:
[1] = tested on: H1-diff (spontaneously differentiated H1 ESCs); experiment: Live cells / PCD by FACS of nonpermeabilized cells stained with annexin-V and PI; assay type: cell-based, human; conditions: read-out: IC50 Live Cells, 4 days
How it was run: (§1)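 Cells were seeded so that vehicle wells stayed subconfluent, then treated with a range of test compound concentrations for 4 days. Without permeabilization, they were stained with annexin-V-FITC and propidium iodide and analysed by flow cytometry. Double-negative cells (Q3) were scored as live and Q1+Q2 as programmed death. Vehicle was set to 100% viable and 0% dead. Results are the mean of three independent assays with SEM; group averages and ratios are derived from the IC50s.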

[2] = tested on: GCT27D.C1 teratocarcinoma xenografts; experiment: Teratocarcinoma xenograft, daily intraperitoneal injections; assay type: in vivo, mice
How it was run: (§2)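 Six-week-old female […] BALB/c nude mice were injected subcutaneously in the lower right flank with 200 μL of 50% Matrigel holding 2 million NTERA-2 or 5 million GCT27D.C1 cells (eight mice per model). Once tumors were palpable, mice received 40 mg/kg test compound i.p. daily (DMSO solution diluted in sunflower oil to 200 μL) or vehicle. Tumor volume was calculated as length × width² × 0.5 from calipers, TGI was calculated, and body weight was tracked. Tumors were harvested 15 days later.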

[3] = Maximum solubility in DMSO; assay type: physicochemical
differentiated cells [4] = experiment: DNA loss; assay type: cell-based; conditions: read-out: IC50 DNA loss, on average; average over differentiated cells
How it was run: (§3)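 Cells were exposed to a range of test compound concentrations alongside vehicle (DMSO) controls. They were then permeabilized, stained with propidium iodide, and DNA content was read by flow cytometry. IC50 is the concentration at which 50% of cells hold <2N DNA, from 3 independent repetitions with SEM. Line averages and differentiated/pluripotent ratios are derived from these IC50s. NTERA-2 was also run as a time course at 5 μM, normalized to vehicle at each time point.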

NTERA-2 ECC = experiment: Cells with <2N DNA by FACS of permeabilized cells stained with PI; assay type: cell-based, human
How it was run: as §3

WA01/H1 ESC [5] = experiment: as above; assay type: cell-based, human; conditions: read-out: IC50 DNA (50% of cells with <2N DNA)
How it was run: as §3

differentiated cells [6] = experiment: Inhibition of cell proliferation; assay type: cell-based; conditions: read-out: IC50 inhibition of proliferation; insensitive differentiated cells
WA09/H9 ESC [7] = experiment: Cellular ATP level; assay type: cell-based, human; conditions: read-out: IC50 ATP
How it was run: (§4)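 Cellular ATP was measured with a CellTiter-Glo luminescence viability assay after exposure to a concentration range of test compound. IC50 is the average of three independent assays. Mean IC50s across differentiated or human pluripotent lines, and their ratio, are derived from the per-line values.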

SCUi24 iPSC [8] = experiment: Cells with <2N DNA by FACS of permeabilized cells stained with PI; assay type: cell-based, human; conditions: read-out: IC50 DNA (50% of cells with <2N DNA)
How it was run: as §3

differentiated cells [9] = experiment: PCD / live cell loss; assay type: cell-based; conditions: read-out: IC50 initiation of PCD, on average; average over differentiated cells
How it was run: as §1

Toxicity studies in mice = assay type: in vivo, mouse; conditions: doses from 20 to 100 mg/kg body weight
differentiated cells [10] = experiment: ATP loss, summary over differentiated cell lines; assay type: cell-based; conditions: read-out: IC50 ATP loss, on average
How it was run: as §4

[11] = tested on: H108 normal skin fibroblast; experiment: Cells with <2N DNA by FACS of permeabilized cells stained with PI; assay type: cell-based, human; conditions: read-out: IC50 DNA (50% of cells with <2N DNA)
How it was run: as §3

[12] = tested on: VeroE6 normal kidney epithelial; experiment: as above; assay type: cell-based, monkey; conditions: read-out: IC50 DNA (50% of cells with <2N DNA)
How it was run: as §3

[13] = tested on: HFF-1 normal skin fibroblast; experiment: as above; assay type: cell-based, human; conditions: read-out: IC50 DNA (50% of cells with <2N DNA); HFF-1
How it was run: as §3

H1 ESCs = experiment: Immunoblotting of total cell extracts; assay type: cell-based, human
How it was run: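 Cells were cultured with 2.5 μM test compound for up to 96 h, and attached plus unattached cells were pooled. Whole-cell RIPA lysates were run on 4–12% Bis-Tris gels, transferred to nitrocellulose and blocked in 5% milk/TBS. Primary antibodies went on overnight at 4°C, followed by infrared secondary antibodies and imager quantitation. Each blot carried untreated U2OS as a shared standard, with Ponceau-S histones for normalization and lighter exposures for quantitation. Adriamycin for 24 h (NTERA-2 1 μM, H108 2 μM) served as a DNA-break control.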

SCUi24 iPSC [14] = experiment: Cellular ATP level; assay type: cell-based, human; conditions: read-out: IC50 ATP
How it was run: as §4

WA01/H1 ESC [15] = experiment: Live cells / PCD by FACS of nonpermeabilized cells stained with annexin-V and PI; assay type: cell-based, human; conditions: read-out: IC50 Live Cells
How it was run: as §1

VeroE6 cells = experiment: Inhibition of cell proliferation; assay type: cell-based, monkey; conditions: read-out: IC50 inhibition of proliferation
WA01/H1 ESC [16] = experiment: Cellular ATP level; assay type: cell-based, human; conditions: read-out: IC50 ATP
How it was run: as §4

[17] = tested on: NTERA-2 teratocarcinoma xenografts; experiment: Teratocarcinoma xenograft, daily intraperitoneal injections; assay type: in vivo, mice
How it was run: as §2

TERA-2 ECC = experiment: Cells with <2N DNA by FACS of permeabilized cells stained with PI; assay type: cell-based, human; conditions: read-out: IC50 DNA (50% of cells with <2N DNA)
How it was run: as §3

[18] = tested on: SCUi24-diff (spontaneously differentiated SCUi24 iPSCs); experiment: as above; assay type: cell-based, human; conditions: read-out: IC50 DNA (50% of cells with <2N DNA)
How it was run: as §3

WA09/H9 ESC [19] = experiment: as above; assay type: cell-based, human; conditions: ratio differentiated/pluripotent
How it was run: as §3

[20] = H1, 2.5 μM WX8, normalized to histones

C(=N\Nc1nc(Nc2ccccc2)nc(N2CCOCC2)n1)/c1c[nH]c2ccccc12 [WX8]
IC50 [1]: > 10 µM | Tumor growth inhibition (TGI) ([2]; GCT27D.C1 tumors, 40 mg WX8/kg daily i.p.): 78% | OCT4-, SOX2- and Ki67-stained cells in tumor slices ([2]; GCT27D.C1 tumors, 40 mg WX8/kg daily i.p., immunohistochemistry): selectively eliminated cells expressing OCT4 or SOX2 protein with no detectable effect on proliferating cells | Mouse body weights ([2]; GCT27D.C1 xenograft mice, 40 mg WX8/kg daily i.p.): maintained | Effect on teratocarcinoma xenografts ([2]; GCT27D.C1 xenografts, intraperitoneal injections of WX8): Eliminated stem cells and inhibited tumor growth | Maximum solubility [3]: about 30 mg WX8/350μL DMSO | IC50 (differentiated cells [4]): 67.5 µM | Cells with <2N DNA (NTERA-2 ECC; NTERA-2, 5 μM WX8, 96h (4 days)): > 80% | IC50 (NTERA-2 ECC; read-out: IC50 DNA (50% of cells with <2N DNA), NTERA-2 ECC): 3.5 µM | IC50 (WA01/H1 ESC [5]): 2 µM | IC50 (differentiated cells [6]): > 100 µM | IC50 (WA09/H9 ESC [7]): 0.26 µM | IC50 (SCUi24 iPSC [8]): 1 µM | IC50 (differentiated cells [9]): 81.3 µM | Maximum dose at which no indication of mouse impairment was observed (Toxicity studies in mice): 40 mg/kg | IC50 (differentiated cells [10]): 15.8 µM | IC50 [11]: 140 µM | IC50 [12]: 60 µM | IC50 [13]: 50 µM | CASP3 cleavage (H1 ESCs; H1, 2.5 μM WX8): < 2% | PARP cleavage (H1 ESCs; H1, 2.5 μM WX8): 20% | Accumulation of p62 protein (H1 ESCs; [20]): < 2 fold | Accumulation of total LC3 protein (H1 ESCs; [20]): 2 fold | CASP12 cleavage (H1 ESCs; H1, WX8): < 2% | Cleaved CASP7 (H1 ESCs; H1, WX8): not detected | IC50 (SCUi24 iPSC [14]): 0.4 µM | IC50 (WA01/H1 ESC [15]): 1.9 µM | IC50 (VeroE6 cells): 0.45 µM | IC50 (WA01/H1 ESC [16]): 1.6 µM | Tumor growth inhibition (TGI) ([17]; NTERA-2 tumors, 40 mg WX8/kg daily i.p.): 71% | Mouse body weights ([17]; NTERA-2 xenograft mice, 40 mg WX8/kg daily i.p.): maintained | Effect on teratocarcinoma xenografts ([17]; NTERA-2 xenografts, intraperitoneal injections of WX8): Eliminated stem cells and inhibited tumor growth | IC50 (TERA-2 ECC): 5 µM | IC50 [18]: > 10 µM | Range of sensitivity to WX8-induced cell death (DNA loss), HBEC/H9 (WA09/H9 ESC [19]): 5 fold
